Measured values reported in ChEMBL document CHEMBL1124101, “Asymmetrical bisintercalators as potential antitumor agents” (1988).

Key:
L1210 [1] = test: Optimal dose for anti-tumor activity in vivo on L1210-infected mice; type: functional, Mus musculus
L1210 [2] = test: Dose required to inhibit the cloning efficiency to a factor of 37%,measured in vitro on L1210 cells after 24-h exposure
L1210 [3] = test: Maximal tolerated dose for anti-tumor activity in vivo on L1210-infected mice; type: functional, Mus musculus
Nucleic Acid = test: Binding affinity for DNA; type: nucleic-acid assay
Outline: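 Fluorometric competition with ethidium dimer (6.4 × 10^-7 M) pre-equilibrated 24 h with calf thymus DNA (1.6 × 10^-6 M base pairs). Drug was added at varying concentrations. Fluorescence was excited at 540 nm and read at 610 nm. Bound ethidium dimer per base pair was derived, and computed displacement curves were fitted to the experimental ones to give apparent affinity constants (M^-1).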

L1210 [4] = test: Dose that inhibits 50% of the L1210 cell growth after 24 hr exposure to the compound.; type: functional; conditions: Mus musculus, L1210, 24 h; read-out: ED50 (the source's name)
Mus musculus = species on record: Mus musculus; test: Treated mean survival time per control mean survival time.; type: functional
Escherichia coli = test: Cytotoxicity on Escherichia coli polA strain mutant expressed as dose required to inhibit 37% of cell growth; type: functional

| Compound | OD (L1210 [1]) | EC37 (L1210 [2]) | MTD (L1210 [3]) | K app x10e-7 (Nucleic Acid) | EC50 (L1210 [4]) | T/C (Mus musculus) | EC37 (Escherichia coli) |
| --- | --- | --- | --- | --- | --- | --- | --- |
| COc1ccc2[nH]c3ccc4cc[n+](CCCN5CCC(C6CCN(CC[n+]7ccc8ccc9[nH]c%10ccc(OC)cc%10c9c8c7)CC6)CC5)cc4c3c2c1.CS(=O)(=O)[O-].CS(=O)(=O)[O-] | 10 mg/kg | 0.09 µM | 20 mg/kg | 5 M⁻¹ | 0.72 µM | 137% | 0.016 µM |
| COc1ccc2c(c1)c1c3c[n+](CCN4CCC(C5CCN(CC[n+]6ccc7ccc8c(c7c6)c6cc(OC)ccc6n8C)CC5)CC4)ccc3ccc1n2C.CS(=O)(=O)[O-].CS(=O)(=O)[O-] | 2.5 mg/kg | 0.006 µM | 10 mg/kg | 2 M⁻¹ | 0.36 µM | 178% | 0.013 µM |
| COc1ccc2c(c1)c1c3c[n+](CCN4CCC(CCC5CCN(CC[n+]6ccc7ccc8c(c7c6)c6cc(OC)ccc6n8C)CC5)CC4)ccc3ccc1n2C.CS(=O)(=O)[O-].CS(=O)(=O)[O-] | 5 mg/kg | 0.77 µM | 10 mg/kg | 3 M⁻¹ | 0.9 µM | 170% | 0.225 µM |
| COc1ccc2c(c1)c1c3c[n+](CCN4CCC(CC5CCN(CC[n+]6ccc7ccc8c(c7c6)c6cc(OC)ccc6n8C)CC5)CC4)ccc3ccc1n2C.CS(=O)(=O)[O-].CS(=O)(=O)[O-] | 3 mg/kg | 0.013 µM | 10 mg/kg | 20 M⁻¹ | 0.7 µM | 190% | 0.014 µM |
| COc1ccc2c(c1)c1c3c[n+](CCCN4CCC(C5CCN(CC[n+]6ccc7ccc8c(c7c6)c6cc(OC)ccc6n8C)CC5)CC4)ccc3ccc1n2C.CS(=O)(=O)[O-].CS(=O)(=O)[O-] | 10 mg/kg | 0.112 µM | 10 mg/kg | 1 M⁻¹ | > 0.9 µM | 128% | 0.025 µM |
| COc1ccc2[nH]c3ccc4cc[n+](CCN5CCC(CCCC6CCN(CC[n+]7ccc8ccc9[nH]c%10ccc(OC)cc%10c9c8c7)CC6)CC5)cc4c3c2c1.CS(=O)(=O)[O-].CS(=O)(=O)[O-] | 5 mg/kg | 0.14 µM | 10 mg/kg | 5 M⁻¹ | 0.34 µM | – | 0.087 µM |
| COc1ccc2nc3cc(Cl)ccc3c(NCCN3CCC(C4CCN(CC[n+]5ccc6ccc7[nH]c8ccc(OC)cc8c7c6c5)CC4)CC3)c2c1.[Cl-] | 15 mg/kg | 17 µM | 15 mg/kg | 5 M⁻¹ | 2.7 µM | – | 0.057 µM |
| COc1ccc2c(c1)c1c3c[n+](CCN4CCC(CCCC5CCN(CC[n+]6ccc7ccc8c(c7c6)c6cc(OC)ccc6n8C)CC5)CC4)ccc3ccc1n2C.CS(=O)(=O)[O-].CS(=O)(=O)[O-] | 10 mg/kg | 0.15 µM | 10 mg/kg | 20 M⁻¹ | 0.26 µM | – | 0.009 µM |
| COc1ccc2[nH]c3ccc4cc[n+](CCN5CCC(C6CCN(CC[n+]7ccc8ccc9[nH]c%10ccc(OC)cc%10c9c8c7)CC6)CC5)cc4c3c2c1.CS(=O)(=O)[O-].CS(=O)(=O)[O-] | 10 mg/kg | 0.024 µM | 10 mg/kg | 1 M⁻¹ | 0.19 µM | 182% | 0.013 µM |
| COc1ccc2nc3cc(Cl)ccc3c(NCCN3CCC(C4CCN(CC[n+]5ccc6ccc7c(c6c5)c5cc(OC)ccc5n7C)CC4)CC3)c2c1.CS(=O)(=O)[O-] | 15 mg/kg | >0.9 µM | 15 mg/kg | 10 M⁻¹ | 0.24 µM | – | 0.029 µM |
| COc1ccc2[nH]c3ccc4cc[n+](CCN5CCC(CC6CCN(CC[n+]7ccc8ccc9[nH]c%10ccc(OC)cc%10c9c8c7)CC6)CC5)cc4c3c2c1.CS(=O)(=O)[O-].CS(=O)(=O)[O-] | 7 mg/kg | 0.063 µM | 30 mg/kg | 10 M⁻¹ | 1.08 µM | 175% | 0.021 µM |
| COc1ccc2[nH]c3ccc4cc[n+](CCN5CCC(CCC6CCN(CC[n+]7ccc8ccc9[nH]c%10ccc(OC)cc%10c9c8c7)CC6)CC5)cc4c3c2c1.CS(=O)(=O)[O-].CS(=O)(=O)[O-] | 5 mg/kg | 0.22 µM | 20 mg/kg | 7 M⁻¹ | 1.34 µM | 143% | 0.015 µM |
